According to ChEMBL document CHEMBL3785035, “Phase II Metabolic Pathways of Spectinamide Antitubercular Agents: A Comparative Study of the Reactivity of 4-Substituted Pyridines to Glutathione Conjugation” (Medchemcomm, 2016):

What was measured:
Assay type in all cases: ADME, subcellular
Liver [1] = assay: (§1) Metabolic stability in human liver S9 fraction assessed as parent compound remaining at 100 uM preincubated for 5 mins followed by PAPS addition measured after 2 hrs by LC-MS/MS analysis; conditions: s9, 2 h, 100 µM
Summary of the method: (§2)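 Sulfation incubation: rat or human liver S9 at 2 mg/mL in 0.1 M potassium phosphate pH 7.4 with 1 mM MgCl2. Preincubated 5 min at 37 °C, then started with PAPS (0.2 mM in incubation). Controls lacked PAPS. Aliquots taken over 120 min and quenched in cold methanol with internal standard. LC-MS/MS read-out; parent remaining expressed against time zero.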

[2] = Half life in human liver S9 fraction at 100 uM preincubated for 5 mins followed by glutathione addition measured after 2 hrs by LC-MS/MS analysis
Summary of the method: (§3)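 S9 (rat or human) at 10 mg/mL in 0.1 M potassium phosphate pH 7.4, with 1 mM MgCl2. Preincubated 5 min at 37 °C, 150 rpm, then started with glutathione (0.2 mM in incubation). Controls lacked glutathione. Sampled 0–120 min, quenched in ice-cold methanol with internal standard. Parent measured by HILIC LC-MS/MS and expressed as % of time zero. Mean with %CV.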

[3] = Half life in rat liver S9 fraction at 100 uM preincubated for 5 mins followed by glutathione addition measured after 2 hrs by LC-MS/MS analysis; summary of the method: as §3
[4] = Metabolic stability in human liver S9 fraction assessed as parent compound remaining at 100 uM preincubated for 5 mins followed by glutathione addition measured after 2 hrs by LC-MS/MS analysis; conditions: read-out: Stability; summary of the method: as §3
Liver [5] = assay: (§4) Metabolic stability in rat liver S9 fraction assessed as parent compound remaining at 100 uM preincubated for 5 mins followed by PAPS addition measured after 2 hrs by LC-MS/MS analysis; conditions: s9, 2 h, 100 µM; summary of the method: as §2
[6] = Metabolic stability in rat liver S9 fraction assessed as parent compound remaining at 100 uM preincubated for 5 mins followed by UDPGA addition measured after 2 hrs by LC-MS/MS analysis; conditions: read-out: Stability
Summary of the method: (§5)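 Glucuronidation: 2 mg/mL rat or human S9 in 0.1 M potassium phosphate pH 7.4, activated with alamethicin (50 μg) 15 min on ice. Then 1 mM MgCl2 was added, with 5 min preincubation at 37 °C. Started with UDPGA (5 mM in incubation); controls without UDPGA. Samples taken to 120 min and quenched with methanol plus internal standard. LC-MS/MS; % parent relative to time zero.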

[7] = Metabolic stability in human liver S9 fraction assessed as parent compound remaining at 100 uM preincubated for 5 mins followed by UDPGA addition measured after 2 hrs by LC-MS/MS analysis; conditions: read-out: Stability; summary of the method: as §5
[8] = Metabolic stability in rat liver S9 fraction assessed as parent compound remaining at 100 uM preincubated for 5 mins followed by glutathione addition measured after 2 hrs by LC-MS/MS analysis; conditions: read-out: Stability; summary of the method: as §3
[9] = as §1; conditions: liver S9 fraction; summary of the method: as §2
[10] = as §4; conditions: liver S9 fraction, read-out: Stability; summary of the method: as §2

Row | SMILES | half-life at 100 µM [2] | half-life at 100 µM [3] | remaining at 2 h, 100 µM [4] | remaining at 2 h, 100 µM [6] | remaining at 2 h, 100 µM [7] | remaining at 2 h, 100 µM [8] | remaining at 2 h, 100 µM [9] | remaining at 2 h, 100 µM [10] | Stability (Liver [1]) | Stability (Liver [5])
1 | CN[C@@H]1[C@H](O)[C@H](NC)[C@H]2O[C@]3(O)[C@H](O[C@@H]2[C@H]1O)O[C@H](C)C[C@H]3NC(=O)Cc1ccccn1 | 38 h | > 50 h | 96.7% | > 93% | > 93% | 99.8% |  |  | > 96% | 89%
2 | CN[C@@H]1[C@H](O)[C@H](NC)[C@H]2O[C@]3(O)[C@H](O[C@@H]2[C@H]1O)O[C@H](C)C[C@H]3NC(=O)Cc1cc(Cl)ccn1 | > 50 h | 3.35 h | 98.7% | > 93% | > 93% | 71.9% |  |  | > 96% | 88%
3 | CN[C@@H]1[C@H](O)[C@H](NC)[C@H]2O[C@]3(O)[C@H](O[C@@H]2[C@H]1O)O[C@H](C)C[C@H]3NC(=O)Cc1cc(Cl)c(C)cn1 | 23 h | 0.66 h | 93.5% | > 93% | > 93% | 12.9% |  |  | 91% | Stable
4 | CN[C@@H]1[C@H](O)[C@H](NC)[C@H]2O[C@]3(O)[C@H](O[C@@H]2[C@H]1O)O[C@H](C)C[C@H]3NC(=O)Cc1cc(Cl)c(OC)cn1 | > 50 h | 6.7 h | 98.8% | > 93% | > 93% | 81.1% | > 96% | > 95% |  | 
5 | CN[C@@H]1[C@H](O)[C@H](NC)[C@H]2O[C@]3(O)[C@H](O[C@@H]2[C@H]1O)O[C@H](C)C[C@H]3NC(=O)Cc1cc(Cl)c(F)cn1 | > 50 h | > 50 h | 98.6% | > 93% | > 93% | 98.6% | > 96% | > 95% |  | 
6 | CC(=O)Nc1ccc(O)cc1 [ACETAMINOPHEN] | 4.4 h | 1.48 h | 74.5% |  |  | 43% |  |  |  | 

Continued, in another order:

Row | half-life at 100 µM [2] | half-life at 100 µM [3] | remaining at 2 h, 100 µM [4] | remaining at 2 h, 100 µM [6] | remaining at 2 h, 100 µM [7] | remaining at 2 h, 100 µM [8] | remaining at 2 h, 100 µM [9] | remaining at 2 h, 100 µM [10] | SMILES | Stability (Liver [1]) | Stability (Liver [5])
7 | > 50 h | 32.6 h | 98.7% | > 93% | > 93% | 96.6% | > 96% | > 95% | CN[C@@H]1[C@H](O)[C@H](NC)[C@H]2O[C@]3(O)[C@H](O[C@@H]2[C@H]1O)O[C@H](C)C[C@H]3NC(=O)Cc1ccc(F)cn1 |  | 
8 | > 50 h | > 50 h | 99.9% | > 93% | > 93% | 99.4% | > 96% | > 95% | CN[C@@H]1[C@H](O)[C@H](NC)[C@H]2O[C@]3(O)[C@H](O[C@@H]2[C@H]1O)O[C@H](C)C[C@H]3NC(=O)Cc1ccc(Cl)cn1 |  | 
9 | > 50 h | > 50 h | 99.9% | > 93% | > 93% | 98.6% | > 96% | > 95% | CN[C@@H]1[C@H](O)[C@H](NC)[C@H]2O[C@]3(O)[C@H](O[C@@H]2[C@H]1O)O[C@H](C)C[C@H]3NC(=O)Cc1ccc(O)cn1 |  | 
